Experimental data gathered from unrelated publications.
Organism: Mycobacterium tuberculosis
Effect on: microbial growth

| SMILES | test | system | setting | MIC |
| --- | --- | --- | --- | --- |
| O=C(Cc1ccccc1)Nc1cc(-c2ccccn2)nc2nncn12 |  | H37RV |  | 2 µM |
| CCOC(=O)c1c(-c2ccc(OC)cc2)oc2ccc(OCc3cn(Cc4ccccc4)nn3)c(CN3CCCCC3)c12 |  | CDC1551 |  | 2.4 µM |
| NC(=S)NN=Cc1ccc(OC(=O)CN2C(=O)CSC2=O)c(Cl)c1 | resazurin | H37RV |  | 5.17 µM |
| Brc1ccc(CCNc2cc(-c3ccccn3)nc3nncn23)cc1 |  | H37RV |  | 1.1 µM |
| CCc1cc(=O)c2c(OCC(O)CN3CCC(C)CC3)c3ccoc3c(OC)c2o1 (stereo not shown) | resazurin | H37RV | 21 days | 32 µg/mL |
| Cc1nc2[nH]c(=O)n(O)c(=O)c2s1 |  |  |  | 20.4 µM |
| C#CCNC(=O)c1c(-c2ccc(OC)cc2)oc2ccc(O)c(CN3CCCCC3)c12 |  | CDC1551 |  | 0.8 µM |
| CCCc1ccc(CNc2cc(-c3ccccn3)nc3nncn23)cc1 |  | H37RV | 5 days | > 100 µM |
| NNC(=O)c1ccncc1 |  | H37RA |  | 0.34 µM |
| COc1c(N2C[C@@H]3CCCN[C@@H]3C2)c(F)cc2c(=O)c(C(=O)O)cn(C3CC3)c12 |  | H37RV |  | 0.13 µM |
| CCOC(=O)c1c(-c2ccc(OC)cc2)oc2ccc(O)c(CN3CCN(Cc4cn(C[C@H]5O[C@H](O[C@H]6O[C@H](CO)[C@@H](O)[C@H](O)[C@H]6O)[C@H](O)[C@@H](O)[C@@H]5O)nn4)CC3)c12 |  | CDC1551 |  | 5.3 µM |
| NNC(=O)c1ccncc1 | resazurin | H37RV |  | 0.228 µM |
| FC(F)(F)c1ccc(CCNc2cc(-c3ccccn3)nc3nnc(C4CC4)n23)cc1 |  | H37RV |  | 42 µM |
| O=c1[nH]c2nc(-c3cccnc3)sc2c(=O)n1O |  |  |  | > 100 µM |
| COc1ccc(-c2oc3ccc(O)c(CN4CCCCC4)c3c2C(=O)NCc2cn(Cc3ccccc3)nn2)cc1 |  | CDC1551 |  | 2 µM |
| CC[C@@H](CO)NCCN[C@@H](CC)CO | resazurin | H37RV | 7 days | 1.56 µg/mL |
| [H]/N=C(/N)N[C@H]1[C@H](O)[C@@H](O)[C@H](O[C@@H]2O[C@@H](C)[C@](O)(C=O)[C@H]2O[C@@H]2O[C@@H](CO)[C@H](O)[C@@H](O)[C@@H]2NC)[C@@H](N/C(N)=N\[H])[C@@H]1O | resazurin |  | 21 days | 64 µg/mL |
| CCCc1nc2[nH]c(=O)n(O)c(=O)c2s1 |  |  |  | 47.4 µM |
| CO[C@H]1/C=C/O[C@@]2(C)Oc3c(C)c(O)c4c(O)c(c(/C=N/N5CCN(C)CC5)c(O)c4c3C2=O)NC(=O)/C(C)=C\C=C\[C@H](C)[C@H](O)[C@@H](C)[C@@H](O)[C@@H](C)[C@H](OC(C)=O)[C@@H]1C | resazurin | H37RV | 7 days | 0.1 µg/mL |

| SMILES | test | system | setting | MIC |
| --- | --- | --- | --- | --- |
| O=c1[nH]c2nc(-c3ccncc3)sc2c(=O)n1O |  |  |  | > 100 µM |
| CCc1ccc(CCNc2cc(-c3ccccn3)nc3cc(Br)nn23)cc1 |  | H37RV |  | 21 µM |
| CO[C@H]1/C=C/O[C@@]2(C)Oc3c(C)c(O)c4c(O)c(c(/C=N/N5CCN(C)CC5)c(O)c4c3C2=O)NC(=O)/C(C)=C\C=C\[C@H](C)[C@H](O)[C@@H](C)[C@@H](O)[C@@H](C)[C@H](OC(C)=O)[C@@H]1C | resazurin | H37RV | 5 days | 0.03 µg/mL |
| CCc1cc(=O)c2c(O)c3ccoc3c(OC)c2o1 | resazurin |  | 21 days | 128 µg/mL |
| NC(=S)NN=Cc1ccc(OC(=O)CN2C(=O)CSC2=O)cc1 | resazurin | H37RV |  | 2.84 µM |
| CC(=O)NC[C@H]1CN(c2ccc(N3CCOCC3)c(F)c2)C(=O)O1 | resazurin | H37RV | 21 days | 0.003 µg/mL |
| COC(=O)C=C1SC(=NN=Cc2ccc(OC(=O)CN3C(=O)CSC3=O)cc2)NC1=O | resazurin | H37RV |  | 34.6 µM |
| CO[C@H]1/C=C/O[C@@]2(C)Oc3c(C)c(O)c4c(O)c(c(/C=N/N5CCN(C)CC5)c(O)c4c3C2=O)NC(=O)/C(C)=C\C=C\[C@H](C)[C@H](O)[C@@H](C)[C@@H](O)[C@@H](C)[C@H](OC(C)=O)[C@@H]1C | resazurin | H37RV | 21 days | 0.5 µg/mL |
| CC[C@@H](CO)NCCN[C@@H](CC)CO | resazurin | H37RV | 5 days | 1 µg/mL |
| CCc1ccc(CCNc2cc(-c3ccccn3)nc3nncn23)cc1 |  | H37RV |  | 0.12 µM |
| CCc1cc(=O)c2c(OCC(O)CNC(C)(C)C)c3ccoc3c(OC)c2o1 (stereo not shown) | resazurin |  | 21 days | 32 µg/mL |
| CO[C@H]1/C=C/O[C@@]2(C)Oc3c(C)c(O)c4c(O)c(c(/C=N/N5CCN(C)CC5)c(O)c4c3C2=O)NC(=O)/C(C)=C\C=C\[C@H](C)[C@H](O)[C@@H](C)[C@@H](O)[C@@H](C)[C@H](OC(C)=O)[C@@H]1C |  | H37RV |  | 0.06 µg/mL |
| FC(F)(F)Oc1ccc(CCNc2cc(-c3cccs3)nc3nncn23)cc1 |  | H37RV |  | 0.33 µM |
| CCc1cc(=O)c2c(OCC(O)CN(CC)CC)c3ccoc3c(OC)c2o1 (stereo not shown) | resazurin | H37RV | 21 days | 128 µg/mL |
| NNC(=O)c1ccncc1 |  | H37RV |  | 0.62 µM |
| COc1cc(C=NNC(N)=S)ccc1OC(=O)CN1C(=O)CSC1=O | resazurin | H37RV |  | 5.23 µM |
| FC(F)(F)c1ccc(CCNc2cc(-c3ccccn3)nc3nncn23)cc1 |  | H37RV |  | 0.53 µM |
| CCc1cc(=O)c2c(OCC(O)CN3CCOCC3)c3ccoc3c(OC)c2o1 (stereo not shown) | resazurin |  | 21 days | 64 µg/mL |
